Calls of active or inactive are those of the source.
Columns and labels:
Assay type in all cases: functional
Pseudomonas aeruginosa [1] = test: Antibacterial activity against Pseudomonas aeruginosa MTCC 2453 assessed as inhibition of bacterial growth incubated for 24 hrs by agar well diffusion method; conditions: MTCC 2453, 24 h
Outline: (§1)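 Strains from MTCC; inoculum at 0.5 McFarland spread on Mueller-Hinton agar; 6 mm wells loaded with compound over 125–0.97 µg/mL; ciprofloxacin positive control (same range), DMSO negative control. Plates held 24 h at 37 °C; MIC taken as lowest concentration giving a clear inhibition zone. Triplicate runs, mean MIC reported.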

Bacillus subtilis [2] = test: Antibacterial activity against Bacillus subtilis MTCC 121 assessed as inhibition of bacterial growth incubated for 24 hrs by agar well diffusion method; conditions: MTCC 121, 24 h; outline: as §1
Escherichia coli [3] = test: Antibacterial activity against Escherichia coli MTCC 739 assessed as inhibition of bacterial growth incubated for 24 hrs by agar well diffusion method; conditions: MTCC 739, 24 h; outline: as §1
Staphylococcus aureus [4] = test: Antibacterial activity against Staphylococcus aureus MLS-16 MTCC 2940 assessed as inhibition of bacterial growth incubated for 24 hrs by agar well diffusion method; conditions: MLS-16 MTCC 2940, 24 h; outline: as §1
Raoultella planticola [5] = test: Antibacterial activity against Klebsiella planticola MTCC 530 assessed as inhibition of bacterial growth incubated for 24 hrs by agar well diffusion method; conditions: MTCC 530, 24 h; outline: as §1
Candida albicans = test: Antifungal activity against Candida albicans MTCC 3017 assessed as inhibition of fungal growth incubated for 24 hrs by agar well diffusion method
Outline: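 Candida strains from MTCC, pre-cultured and spread on Mueller Hinton agar. Wells received compound dissolved in 10% DMSO, 125–0.97 µg/mL; miconazole standard over the same range, DMSO negative control. After 24 h at 37 °C, MIC was read as the lowest concentration giving an inhibition zone. Duplicate experiments, means given.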

Micrococcus luteus [6] = test: Antibacterial activity against Micrococcus luteus MTCC 2470 assessed as inhibition of bacterial growth incubated for 24 hrs by agar well diffusion method; conditions: MTCC 2470, 24 h; outline: as §1
Staphylococcus aureus [7] = test: Antibacterial activity against Staphylococcus aureus MTCC 96 assessed as inhibition of bacterial growth incubated for 24 hrs by agar well diffusion method; conditions: MTCC 96, 24 h; outline: as §1
Staphylococcus aureus [8] = test: Bactericidal activity against Staphylococcus aureus MTCC 96 assessed as bacterial killing incubated for 24 hrs; conditions: MTCC 96, 24 h
Outline: (§2)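 Broth tube assay: compound at 0–125 µg/mL in Mueller Hinton broth, overnight culture added to 0.5 McFarland (1.5 × 10^8 cfu/mL), held 24 h at 37 °C. 10 µL from each tube plated on Mueller Hinton agar. MBC is the lowest concentration that kills the strain. Duplicates, means reported.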

Pseudomonas aeruginosa [9] = test: Bactericidal activity against Pseudomonas aeruginosa MTCC 2453 assessed as bacterial killing incubated for 24 hrs; conditions: MTCC 2453, 24 h; outline: as §2
Bacillus subtilis [10] = test: Bactericidal activity against Bacillus subtilis MTCC 121 assessed as bacterial killing incubated for 24 hrs; conditions: MTCC 121, 24 h; outline: as §2
Escherichia coli [11] = test: Bactericidal activity against Escherichia coli MTCC 739 assessed as bacterial killing incubated for 24 hrs; conditions: MTCC 739, 24 h; outline: as §2
Staphylococcus aureus [12] = test: Bactericidal activity against Staphylococcus aureus MLS-16 MTCC 2940 assessed as bacterial killing incubated for 24 hrs; conditions: MLS-16 MTCC 2940, 24 h; outline: as §2
Micrococcus luteus [13] = test: Bactericidal activity against Micrococcus luteus MTCC 2470 assessed as bacterial killing incubated for 24 hrs; conditions: MTCC 2470, 24 h; outline: as §2
Raoultella planticola [14] = test: Bactericidal activity against Klebsiella planticola MTCC 530 assessed as bacterial killing incubated for 24 hrs; conditions: MTCC 530, 24 h; outline: as §2

COc1cc(/C=N/NC(=O)c2n[nH]c3c2Cc2cc(F)ccc2-3)ccc1O
31.2 µg/mL: MIC (Candida albicans; MTCC 3017, 24 h)
> 125 µg/mL: MIC (Pseudomonas aeruginosa [1]) | MIC (Bacillus subtilis [2]) | MIC (Escherichia coli [3]) | MIC (Raoultella planticola [5]) | MIC (Micrococcus luteus [6]) | MIC (Staphylococcus aureus [7])
3.9 µg/mL: MIC (Staphylococcus aureus [4])

O=C(N/N=C/c1ccc(Br)cc1)c1n[nH]c2c1Cc1ccccc1-2
15.6 µg/mL: MIC (Bacillus subtilis [2]) | MIC (Staphylococcus aureus [4]) | MIC (Staphylococcus aureus [7])
> 125 µg/mL: MIC (Pseudomonas aeruginosa [1]) | MIC (Escherichia coli [3]) | MIC (Raoultella planticola [5]) | MIC (Candida albicans; MTCC 3017, 24 h) | MIC (Micrococcus luteus [6])

COc1cc(/C=N/NC(=O)c2n[nH]c3c2Cc2cc(F)ccc2-3)cc(OC)c1OC
3.9 µg/mL: MIC (Bacillus subtilis [2]) | MIC (Escherichia coli [3]) | MIC (Staphylococcus aureus [7])
> 125 µg/mL: MIC (Candida albicans; MTCC 3017, 24 h)
7.8 µg/mL: MIC (Pseudomonas aeruginosa [1]) | MIC (Staphylococcus aureus [4]) | MIC (Raoultella planticola [5]) | MIC (Micrococcus luteus [6])

O=C(N/N=C/c1ccc(Br)cc1)c1n[nH]c2c1Cc1cc(F)ccc1-2
> 125 µg/mL: MIC (Pseudomonas aeruginosa [1]) | MIC (Escherichia coli [3]) | MIC (Raoultella planticola [5]) | MIC (Candida albicans; MTCC 3017, 24 h) | MIC (Micrococcus luteus [6])
7.8 µg/mL: MIC (Bacillus subtilis [2]) | MIC (Staphylococcus aureus [7])
15.6 µg/mL: MIC (Staphylococcus aureus [4])

O=C(N/N=C/c1ccc(Cl)cc1)c1n[nH]c2c1Cc1ccccc1-2
7.8 µg/mL: MIC (Bacillus subtilis [2]) | MIC (Escherichia coli [3])
> 125 µg/mL: MIC (Pseudomonas aeruginosa [1]) | MIC (Raoultella planticola [5]) | MIC (Candida albicans; MTCC 3017, 24 h) | MIC (Micrococcus luteus [6])
3.9 µg/mL: MIC (Staphylococcus aureus [4]) | MIC (Staphylococcus aureus [7])

COc1ccc(/C=N/NC(=O)c2n[nH]c3c2Cc2ccccc2-3)cc1OC
> 125 µg/mL: MIC (Pseudomonas aeruginosa [1]) | MIC (Bacillus subtilis [2]) | MIC (Escherichia coli [3]) | MIC (Staphylococcus aureus [4]) | MIC (Raoultella planticola [5]) | MIC (Candida albicans; MTCC 3017, 24 h) | MIC (Micrococcus luteus [6]) | MIC (Staphylococcus aureus [7])

COc1ccc2c(c1)Cc1c(C(=O)N/N=C/c3cc(OC)c(OC)c(OC)c3)n[nH]c1-2
> 125 µg/mL: MIC (Pseudomonas aeruginosa [1]) | MIC (Escherichia coli [3]) | MIC (Raoultella planticola [5]) | MIC (Candida albicans; MTCC 3017, 24 h)
3.9 µg/mL: MIC (Bacillus subtilis [2]) | MIC (Micrococcus luteus [6])
7.8 µg/mL: MIC (Staphylococcus aureus [4])
15.6 µg/mL: MIC (Staphylococcus aureus [7])

COc1ccc2c(c1)Cc1c(C(=O)N/N=C/c3ccc(OC)c(OC)c3)n[nH]c1-2
> 125 µg/mL: MIC (Pseudomonas aeruginosa [1]) | MIC (Escherichia coli [3]) | MIC (Raoultella planticola [5]) | MIC (Candida albicans; MTCC 3017, 24 h)
7.8 µg/mL: MIC (Bacillus subtilis [2]) | MIC (Staphylococcus aureus [4])
3.9 µg/mL: MIC (Micrococcus luteus [6]) | MIC (Staphylococcus aureus [7])

O=C(N/N=C/c1c(F)cc(F)cc1F)c1n[nH]c2c1Cc1cc(F)ccc1-2
7.8 µg/mL: MIC (Bacillus subtilis [2]) | MIC (Staphylococcus aureus [7])
3.9 µg/mL: MIC (Staphylococcus aureus [4])
> 125 µg/mL: MIC (Pseudomonas aeruginosa [1]) | MIC (Escherichia coli [3]) | MIC (Raoultella planticola [5]) | MIC (Micrococcus luteus [6])
31.2 µg/mL: MIC (Candida albicans; MTCC 3017, 24 h)

COc1ccc(/C=N/NC(=O)c2n[nH]c3c2Cc2cc(F)ccc2-3)cc1OC
3.9 µg/mL: MIC (Staphylococcus aureus [4])
> 125 µg/mL: MIC (Pseudomonas aeruginosa [1]) | MIC (Bacillus subtilis [2]) | MIC (Escherichia coli [3]) | MIC (Raoultella planticola [5]) | MIC (Candida albicans; MTCC 3017, 24 h) | MIC (Micrococcus luteus [6]) | MIC (Staphylococcus aureus [7])

O=C(N/N=C/c1c(F)cc(F)cc1F)c1n[nH]c2c1Cc1ccccc1-2
15.6 µg/mL: MIC (Bacillus subtilis [2])
> 125 µg/mL: MIC (Pseudomonas aeruginosa [1]) | MIC (Escherichia coli [3]) | MIC (Staphylococcus aureus [4]) | MIC (Raoultella planticola [5]) | MIC (Candida albicans; MTCC 3017, 24 h) | MIC (Micrococcus luteus [6]) | MIC (Staphylococcus aureus [7])

COc1ccc2c(c1)Cc1c(C(=O)N/N=C/c3ccc(O)cc3)n[nH]c1-2
> 125 µg/mL: MIC (Pseudomonas aeruginosa [1]) | MIC (Escherichia coli [3]) | MIC (Raoultella planticola [5]) | MIC (Candida albicans; MTCC 3017, 24 h)
7.8 µg/mL: MIC (Bacillus subtilis [2]) | MIC (Staphylococcus aureus [4]) | MIC (Staphylococcus aureus [7])
3.9 µg/mL: MIC (Micrococcus luteus [6])

COc1ccc2c(c1)Cc1c(C(=O)N/N=C/c3ccc(Cl)cc3)n[nH]c1-2
> 125 µg/mL: MIC (Pseudomonas aeruginosa [1]) | MIC (Raoultella planticola [5]) | MIC (Candida albicans; MTCC 3017, 24 h)
3.9 µg/mL: MIC (Escherichia coli [3]) | MIC (Micrococcus luteus [6]) | MIC (Staphylococcus aureus [7])
7.8 µg/mL: MIC (Bacillus subtilis [2]) | MIC (Staphylococcus aureus [4])

COc1cc(/C=N/NC(=O)c2n[nH]c3c2Cc2ccccc2-3)cc(OC)c1OC
> 125 µg/mL: MIC (Pseudomonas aeruginosa [1]) | MIC (Escherichia coli [3]) | MIC (Raoultella planticola [5]) | MIC (Candida albicans; MTCC 3017, 24 h) | MIC (Micrococcus luteus [6])
15.6 µg/mL: MIC (Staphylococcus aureus [4]) | MIC (Staphylococcus aureus [7])
7.8 µg/mL: MIC (Bacillus subtilis [2])

O=C(N/N=C/c1ccc(Cl)cc1)c1n[nH]c2c1Cc1cc(F)ccc1-2
> 125 µg/mL: MIC (Pseudomonas aeruginosa [1]) | MIC (Escherichia coli [3]) | MIC (Raoultella planticola [5]) | MIC (Candida albicans; MTCC 3017, 24 h) | MIC (Micrococcus luteus [6])
15.6 µg/mL: MIC (Staphylococcus aureus [4]) | MIC (Staphylococcus aureus [7])
7.8 µg/mL: MIC (Bacillus subtilis [2])

COc1ccc2c(c1)Cc1c(C(=O)N/N=C/c3ccc(Br)cc3)n[nH]c1-2
> 125 µg/mL: MIC (Pseudomonas aeruginosa [1]) | MIC (Bacillus subtilis [2]) | MIC (Escherichia coli [3]) | MIC (Staphylococcus aureus [4]) | MIC (Raoultella planticola [5]) | MIC (Candida albicans; MTCC 3017, 24 h) | MIC (Micrococcus luteus [6]) | MIC (Staphylococcus aureus [7])

O=C(O)c1cn(C2CC2)c2cc(N3CCNCC3)c(F)cc2c1=O [CIPROFLOXACIN]
inactive: MIC (Candida albicans)
0.9 µg/mL: MIC (Pseudomonas aeruginosa [1]) | MIC (Bacillus subtilis [2]) | MIC (Escherichia coli [3]) | MIC (Staphylococcus aureus [4]) | MIC (Raoultella planticola [5]) | MIC (Micrococcus luteus [6]) | MIC (Staphylococcus aureus [7])
1.9 µg/mL: MBC (Staphylococcus aureus [8]) | MBC (Pseudomonas aeruginosa [9]) | MBC (Bacillus subtilis [10]) | MBC (Escherichia coli [11]) | MBC (Staphylococcus aureus [12]) | MBC (Micrococcus luteus [13]) | MBC (Raoultella planticola [14])

Reference: ChEMBL document CHEMBL4373647, “Design, synthesis, and antimicrobial evaluation of 1,4-dihydroindeno[1,2-c]pyrazole tethered carbohydrazide hybrids: exploring their in silico ADMET, ergosterol inhibition and ROS inducing potential” (Medchemcomm, 2019)
